Measurements reported in ChEMBL document CHEMBL5303300, “EUbOPEN Chemogenomics Library - Multiplex” (2023).
“And” between values parts separate entries of the source, which are not always exact repeats. Equal entries are not always repeated.

Columns and labels:
Format in all cases: toxicity, cell-based
HEK-293T = assay: Multiplex assay against HEK293T; conditions: human, number of replicates 2
How it was run: (§1)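 Live cells were stained at seeding with Hoechst33342, BioTracker Green Microtubule Cytoskeleton Dye, MitoTracker Red and Annexin V Alexa Fluor 680. Following compound addition, they were imaged on a CQ1 microscope at 37°C and 5% CO2 and gated by CellPathfinder machine learning into Hoechst high-intensity objects or normal cells, with normal cells split into healthy, pyknosed or fragmented nuclei and pyknosed cells into mitotic or apoptotic. Tubulin, mitochondrial-mass and membrane-permeability phenotypes are per cents of healthy-nucleus cells.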

Fibroblast = assay: Multiplex assay against human fibroblast; conditions: number of replicates 2; how it was run: as §1
U2OS = assay: Multiplex assay against U2OS; conditions: human, number of replicates 2; how it was run: as §1
[1] = 12 h, 1 µM, compound concentration 1 uM
[2] = 12 h, 10 µM, compound concentration 10 uM
[3] = 24 h, 1 µM, compound concentration 1 uM
[4] = 24 h, 10 µM, compound concentration 10 uM
[5] = 48 h, 1 µM, compound concentration 1 uM
[6] = 48 h, 10 µM, compound concentration 10 uM

## COc1cc(OC)cc(-c2cc3cnc(N)nc3nc2NC(=O)NC(C)(C)C)c1
HEK-293T; [1]
  Population Apoptotic (%): 61% and 63% and 50% and 43%
  Population Fragmented Nuclei (%): 7% and 3% and 2% and 4%
  Population Healthy Nuclei (%): 77% and 80% and 85% and 83%
  Population Hoechst High Intensity Objects (%): 9% and 11% and 10%
  Population Membrane Permeable-Phenotype (%): 6% and 2% and 3% and 1%
  Population Mitochondria Different-Phenotype (%): 15% and 13% and 18% and 20%
  Population Mitotic Cells (%): 38% and 36% and 50% and 56%
  Population Normal (%): 90% and 88% and 89%
  Population Pyknosed Nuclei (%): 15% and 16% and 11%
  Population Tubulin-Different-Phenotype (%): 55% and 48% and 54% and 53%
  Total Cell Count: 713 and 595 and 582 and 616
HEK-293T; [2]
  Population Apoptotic (%): 52% and 55% and 50% and 64%
  Population Fragmented Nuclei (%): 2% and 3% and 7% and 5%
  Population Healthy Nuclei (%): 82% and 86% and 79% and 81%
  Population Hoechst High Intensity Objects (%): 4% and 7% and 12% and 10%
  Population Membrane Permeable-Phenotype (%): 1% and 2%
  Population Mitochondria Different-Phenotype (%): 25% and 15% and 17% and 19%
  Population Mitotic Cells (%): 47% and 44% and 49% and 35%
  Population Normal (%): 95% and 92% and 87% and 89%
  Population Pyknosed Nuclei (%): 14% and 10% and 12%
  Population Tubulin-Different-Phenotype (%): 54% and 47% and 72% and 63%
  Total Cell Count: 524 and 626 and 917 and 726
HEK-293T; [3]
  Population Apoptotic (%): 46% and 54% and 51% and 53%
  Population Fragmented Nuclei (%): 10% and 7% and 8%
  Population Healthy Nuclei (%): 76% and 78% and 82% and 80%
  Population Hoechst High Intensity Objects (%): 10% and 8%
  Population Membrane Permeable-Phenotype (%): 3% and 1% and 2%
  Population Mitochondria Different-Phenotype (%): 5% and 2% and 7%
  Population Mitotic Cells (%): 53% and 45% and 48% and 46%
  Population Normal (%): 89% and 91%
  Population Pyknosed Nuclei (%): 12% and 11% and 9%
  Population Tubulin-Different-Phenotype (%): 28% and 23% and 29% and 30%
  Total Cell Count: 1161 and 950 and 940 and 952
HEK-293T; [4]
  Population Apoptotic (%): 52% and 40% and 48%
  Population Fragmented Nuclei (%): 5% and 4% and 11% and 8%
  Population Healthy Nuclei (%): 85% and 88% and 78% and 82%
  Population Hoechst High Intensity Objects (%): 8% and 9%
  Population Membrane Permeable-Phenotype (%): 3% and 2% and 1%
  Population Mitochondria Different-Phenotype (%): 11% and 4% and 3%
  Population Mitotic Cells (%): 47% and 59% and 51%
  Population Normal (%): 91% and 90%
  Population Pyknosed Nuclei (%): 9% and 6% and 10%
  Population Tubulin-Different-Phenotype (%): 30% and 35% and 38% and 33%
  Total Cell Count: 797 and 901 and 1521 and 1236
HEK-293T; [5]
  Population Apoptotic (%): 16% and 24% and 25% and 17%
  Population Fragmented Nuclei (%): 13% [middle of 4 runs]
  Population Healthy Nuclei (%): 75% and 84% and 83% and 86%
  Population Hoechst High Intensity Objects (%): 8% and 7% and 10%
  Population Membrane Permeable-Phenotype (%): 6% and 3% and 4% and 2%
  Population Mitochondria Different-Phenotype (%): 0%
  Population Mitotic Cells (%): 83% and 75% and 82%
  Population Normal (%): 91% and 92% and 89%
  Population Pyknosed Nuclei (%): 2% and 3% and 4%
  Population Tubulin-Different-Phenotype (%): 12% and 9% and 13% and 16%
  Total Cell Count: 3190 and 2284 and 2394 and 1901
HEK-293T; [6]
  Population Apoptotic (%): 28% and 21% and 14%
  Population Fragmented Nuclei (%): 14% [middle of 4 runs]
  Population Healthy Nuclei (%): 85% and 87% and 73% and 82%
  Population Hoechst High Intensity Objects (%): 9% and 10%
  Population Membrane Permeable-Phenotype (%): 4% and 5% and 2%
  Population Mitochondria Different-Phenotype (%): 0% and 1%
  Population Mitotic Cells (%): 71% and 78% and 85%
  Population Normal (%): 90% and 89%
  Population Pyknosed Nuclei (%): 3% and 2%
  Population Tubulin-Different-Phenotype (%): 15% and 18% and 20%
  Total Cell Count: 1964 and 1991 and 3775 and 2773
Fibroblast; [1]
  Population Apoptotic (%): 28% and 48% and 41% and 34%
  Population Fragmented Nuclei (%): 10% and 16% and 6% and 8%
  Population Healthy Nuclei (%): 72% and 62% and 76% and 70%
  Population Hoechst High Intensity Objects (%): 0% and 11%
  Population Membrane Permeable-Phenotype (%): 7% and 6% and 5%
  Population Mitochondria Different-Phenotype (%): 2% and 0%
  Population Mitotic Cells (%): 71% and 51% and 58% and 65%
  Population Normal (%): 100% and 88%
  Population Pyknosed Nuclei (%): 17% and 20% and 16%
  Population Tubulin-Different-Phenotype (%): 18% and 11% and 9% and 8%
  Total Cell Count: 258 and 266 and 187 and 224
Fibroblast; [2]
  Population Apoptotic (%): 50% and 26% and 38% and 34%
  Population Fragmented Nuclei (%): 8% and 9% and 14% and 12%
  Population Healthy Nuclei (%): 60% and 67% and 71% and 66%
  Population Hoechst High Intensity Objects (%): 0%
  Population Membrane Permeable-Phenotype (%): 4% and 5%
  Population Mitochondria Different-Phenotype (%): 0% and 1%
  Population Mitotic Cells (%): 50% and 73% and 61% and 65%
  Population Normal (%): 100% and 99%
  Population Pyknosed Nuclei (%): 23% [middle of 4 runs]
  Total Cell Count: 176 and 182 and 232 and 229
Fibroblast; [3]
  Population Apoptotic (%): 54% and 53% and 55%
  Population Fragmented Nuclei (%): 8% and 21% and 10%
  Population Healthy Nuclei (%): 74% and 57% and 71% and 65%
  Population Hoechst High Intensity Objects (%): 0% and 13%
  Population Membrane Permeable-Phenotype (%): 4% and 6% and 5%
  Population Mitochondria Different-Phenotype (%): 0% and 1%
  Population Mitotic Cells (%): 45% and 46% and 44%
  Population Normal (%): 99% and 86% and 100%
  Population Pyknosed Nuclei (%): 17% and 21% and 24%
  Population Tubulin-Different-Phenotype (%): 12% [middle of 4 runs]
  Total Cell Count: 260 and 192 and 201
Fibroblast; [4]
  Population Apoptotic (%): 57% and 48% and 65% and 58%
  Population Fragmented Nuclei (%): 11% and 13% and 16% and 18%
  Population Healthy Nuclei (%): 63% and 67% and 70% and 66%
  Population Hoechst High Intensity Objects (%): 0%
  Population Membrane Permeable-Phenotype (%): 5% and 1% and 4%
  Population Mitochondria Different-Phenotype (%): 0% and 1%
  Population Mitotic Cells (%): 42% and 51% and 34% and 41%
  Population Normal (%): 100% and 99%
  Population Pyknosed Nuclei (%): 25% and 18% and 13% and 15%
  Total Cell Count: 187 and 175 and 231 and 236
Fibroblast; [5]
  Population Apoptotic (%): 70% and 65% and 60% and 68%
  Population Fragmented Nuclei (%): 10% and 18% and 12% and 15%
  Population Healthy Nuclei (%): 75% and 63% and 65%
  Population Hoechst High Intensity Objects (%): 0% and 18%
  Population Membrane Permeable-Phenotype (%): 2% and 10% and 8% and 6%
  Population Mitochondria Different-Phenotype (%): 0%
  Population Mitotic Cells (%): 29% and 34% and 40% and 31%
  Population Normal (%): 100% and 81%
  Population Pyknosed Nuclei (%): 13% and 17% and 12% and 19%
  Population Tubulin-Different-Phenotype (%): 7% and 10% and 9% and 6%
  Total Cell Count: 266 and 238 and 205 and 226
Fibroblast; [6]
  Population Apoptotic (%): 74% and 66% and 75% and 69%
  Population Fragmented Nuclei (%): 13% and 10% and 16% and 18%
  Population Healthy Nuclei (%): 65% and 67% and 71% and 69%
  Population Hoechst High Intensity Objects (%): 0%
  Population Membrane Permeable-Phenotype (%): 8% and 0% and 5% and 4%
  Population Mitochondria Different-Phenotype (%): 1% and 0%
  Population Mitotic Cells (%): 25% and 33% and 24% and 30%
  Population Normal (%): 100%
  Population Pyknosed Nuclei (%): 20% and 22% and 12%
  Total Cell Count: 190 and 176 and 237 and 215
U2OS; [1]
  Population Apoptotic (%): 80% [middle of 4 runs]
  Population Fragmented Nuclei (%): 11% and 5% and 6% and 4%
  Population Healthy Nuclei (%): 80% and 87% and 83% and 89%
  Population Hoechst High Intensity Objects (%): 0%
  Population Membrane Permeable-Phenotype (%): 2% and 0% and 1%
  Population Mitochondria Different-Phenotype (%): 0%
  Population Normal (%): 100%
  Population Pyknosed Nuclei (%): 7% and 6% and 10% and 5%
  Population Tubulin-Different-Phenotype (%): 52% and 94% and 55% and 80%
U2OS; [2]
  Population Healthy Nuclei (%): 85% and 60% and 88% and 65%
  Population Hoechst High Intensity Objects (%): 0%
  Population Membrane Permeable-Phenotype (%): 6% [middle of 4 runs]
  Population Mitochondria Different-Phenotype (%): 0% and 4%
  Population Normal (%): 99% and 100%
  Population Pyknosed Nuclei (%): 10% and 15% and 6% and 9%
  Population Tubulin-Different-Phenotype (%): 64% [middle of 4 runs]
U2OS; [3]
  Population Apoptotic (%): 60% and 84% and 50%
  Population Fragmented Nuclei (%): 3% and 1% and 2%
  Population Healthy Nuclei (%): 89% and 90% and 82% and 86%
  Population Hoechst High Intensity Objects (%): 1% and 0%
  Population Membrane Permeable-Phenotype (%): 0% and 3% and 1%
  Population Mitochondria Different-Phenotype (%): 1% and 0%
  Population Normal (%): 98% and 100%
  Population Pyknosed Nuclei (%): 6% and 8% and 14% and 11%
  Population Tubulin-Different-Phenotype (%): 56% and 85% and 53% and 83%
U2OS; [4]
  Population Apoptotic (%): 54% [middle of 4 runs]
  Population Healthy Nuclei (%): 83% and 68% and 84% and 72%
  Population Hoechst High Intensity Objects (%): 0%
  Population Membrane Permeable-Phenotype (%): 4% [middle of 4 runs]
  Population Mitochondria Different-Phenotype (%): 1% and 8% and 0%
  Population Normal (%): 100%
  Population Pyknosed Nuclei (%): 10% and 16% and 9% and 13%
  Population Tubulin-Different-Phenotype (%): 62% [middle of 4 runs]
U2OS; [5]
  Population Apoptotic (%): 50% and 84% and 60% and 74%
  Population Fragmented Nuclei (%): 3% and 2% and 4%
  Population Healthy Nuclei (%): 86% and 88% and 92%
  Population Hoechst High Intensity Objects (%): 0%
  Population Membrane Permeable-Phenotype (%): 1% and 0%
  Population Mitochondria Different-Phenotype (%): 0% and 1%
  Population Normal (%): 100%
  Population Pyknosed Nuclei (%): 10% and 8% and 4% and 7%
  Population Tubulin-Different-Phenotype (%): 70% and 90% and 59% and 84%
U2OS; [6]
  Population Apoptotic (%): 48% and 69% and 66% and 78%
  Population Healthy Nuclei (%): 87% and 68% and 86% and 64%
  Population Hoechst High Intensity Objects (%): 0%
  Population Membrane Permeable-Phenotype (%): 2% and 9%
  Population Mitochondria Different-Phenotype (%): 0% and 3% and 1%
  Population Mitotic Cells (%): 33% [middle of 4 runs]
  Population Normal (%): 100% and 99%
  Population Pyknosed Nuclei (%): 10% and 16% and 17%
  Population Tubulin-Different-Phenotype (%): 67% [middle of 4 runs]
